Measured values published in ChEMBL document CHEMBL1817665, “Synthesis and identification of β-aryloxyquinolines and their pyrano[3,2-c]chromene derivatives as a new class of antimicrobial and antituberculosis agents” (2011).
Values after ≈ are worked out from the molar mass of the structure shown.

Tests used:
[1] = system: Aspergillus fumigatus; experiment: […] activity against 10^8 CFU/mL Aspergillus fumigatus MTCC 3008 by NCCLS M100-S12(M7) broth microdilution method; format: functional
[2] = system: Bacillus subtilis; experiment: Antibacterial activity against 10^8 CFU/mL Bacillus subtilis MTCC 441 by NCCLS M100-S12(M7) broth microdilution method; format: functional
Outline: (§1)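 Broth microdilution in Mueller Hinton broth. Inoculum was adjusted by turbidity to 10^8 CFU/mL. Compounds came from 2000 µg/mL DMSO stocks. Primary screen used 500, 250 and 200 µg/mL; actives were retested at 100, 62.5, 50 and 25 µg/mL. Tubes were incubated overnight at 37 °C. […] A known-sensitivity organism was run in parallel.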

[3] = system: Clostridium tetani; experiment: Antibacterial activity against 10^8 CFU/mL Clostridium tetani MTCC 449 by NCCLS M100-S12(M7) broth microdilution method; format: functional; outline: as §1
[4] = system: Escherichia coli; experiment: Antibacterial activity against 10^8 CFU/mL Escherichia coli MTCC 443 by NCCLS M100-S12(M7) broth microdilution method; format: functional; outline: as §1
[5] = system: Vibrio cholerae; experiment: Antibacterial activity against 10^8 CFU/mL Vibrio cholerae MTCC 3906 by NCCLS M100-S12(M7) broth microdilution method; format: functional; outline: as §1
[6] = system: Streptococcus pneumoniae; experiment: Antibacterial activity against 10^8 CFU/mL Streptococcus pneumoniae MTCC 1936 by NCCLS M100-S12(M7) broth microdilution method; format: functional; outline: as §1
[7] = system: Mycobacterium tuberculosis; experiment: Antituberculosis activity against Mycobacterium tuberculosis H37Rv at 250 ug/mL after 24 hrs by Lowenstein-Jensen method; format: functional
[8] = system: Salmonella typhi; experiment: Antibacterial activity against 10^8 CFU/mL Salmonella typhi MTCC 98 by NCCLS M100-S12(M7) broth microdilution method; format: functional, Salmonella enterica subsp. enterica serovar Typhi; details: Salmonella enterica; outline: as §1
[9] = system: Candida albicans; experiment: […] activity against 10^8 CFU/mL Candida albicans MTCC 227 by NCCLS M100-S12(M7) broth microdilution method; format: functional
[10] = system: Mycobacterium tuberculosis; experiment: Antituberculosis activity against Mycobacterium tuberculosis H37Rv after 24 hrs by Lowenstein-Jensen method; format: functional

Cc1ccc2nc(Oc3ccccc3)c(C=O)cc2c1
MIC99 [1]: 500 µg/mL (≈ 1900 µM)
MIC99 [2]: 250 µg/mL (≈ 950 µM)
MIC99 [3]: 200 µg/mL (≈ 760 µM)
MIC99 [4]: 200 µg/mL (≈ 760 µM)
MIC99 [5]: 250 µg/mL (≈ 950 µM)
MIC99 [6]: 500 µg/mL (≈ 1900 µM)
inhibition at 250 µg/mL [7]: 62%
MIC99 [8]: 200 µg/mL (≈ 760 µM)
MIC99 [9]: 250 µg/mL (≈ 950 µM)

O=Cc1cc2ccccc2nc1Oc1ccc(Cl)cc1
MIC99 [1]: > 1000 µg/mL
MIC99 [2]: 200 µg/mL (≈ 705 µM)
MIC99 [3]: 500 µg/mL (≈ 1760 µM)
MIC99 [4]: 100 µg/mL (≈ 352 µM)
MIC99 [5]: 500 µg/mL (≈ 1760 µM)
MIC99 [6]: 62.5 µg/mL (≈ 220 µM)
inhibition at 250 µg/mL [7]: 64%
MIC99 [8]: 200 µg/mL (≈ 705 µM)
MIC99 [9]: 250 µg/mL (≈ 881 µM)

COc1ccc2nc(Oc3ccccc3)c(C=O)cc2c1
MIC99 [1]: > 1000 µg/mL
MIC99 [2]: 100 µg/mL (≈ 358 µM)
MIC99 [3]: 250 µg/mL (≈ 895 µM)
MIC99 [4]: 62.5 µg/mL (≈ 224 µM)
MIC99 [5]: 200 µg/mL (≈ 716 µM)
MIC99 [6]: 200 µg/mL (≈ 716 µM)
inhibition at 250 µg/mL [7]: 42%
MIC99 [8]: 100 µg/mL (≈ 358 µM)
MIC99 [9]: 1000 µg/mL (≈ 3580 µM)

O=Cc1cc2ccccc2nc1Oc1ccccc1
MIC99 [1]: > 1000 µg/mL
MIC99 [2]: 1000 µg/mL (≈ 4010 µM)
MIC99 [3]: 500 µg/mL (≈ 2010 µM)
MIC99 [4]: 500 µg/mL (≈ 2010 µM)
MIC [10]: 260 µg/mL (≈ 1040 µM)
MIC99 [5]: 500 µg/mL (≈ 2010 µM)
MIC99 [6]: 500 µg/mL (≈ 2010 µM)
inhibition at 250 µg/mL [7]: 95%
MIC99 [8]: 500 µg/mL (≈ 2010 µM)
MIC99 [9]: > 1000 µg/mL

Cc1ccc2nc(Oc3ccc(Cl)cc3)c(C=O)cc2c1
MIC99 [1]: 1000 µg/mL (≈ 3360 µM)
MIC99 [2]: 500 µg/mL (≈ 1680 µM)
MIC99 [3]: 500 µg/mL (≈ 1680 µM)
MIC99 [4]: 250 µg/mL (≈ 840 µM)
MIC [10]: 310 µg/mL (≈ 1040 µM)
MIC99 [5]: 500 µg/mL (≈ 1680 µM)
MIC99 [6]: 250 µg/mL (≈ 840 µM)
inhibition at 250 µg/mL [7]: 93%
MIC99 [8]: 100 µg/mL (≈ 336 µM)
MIC99 [9]: 500 µg/mL (≈ 1680 µM)

CC1(C)S[C@@H]2[C@H](NC(=O)[C@H](N)c3ccccc3)C(=O)N2[C@H]1C(=O)O [AMPICILLIN]
MIC99 [2]: 250 µg/mL (≈ 715 µM)
MIC99 [3]: 250 µg/mL (≈ 715 µM)
MIC99 [4]: 100 µg/mL (≈ 286 µM)
MIC99 [5]: 100 µg/mL (≈ 286 µM)
MIC99 [6]: 100 µg/mL (≈ 286 µM)
MIC99 [8]: 100 µg/mL (≈ 286 µM)

NYSTATIN
MIC99 [1]: 100 µg/mL
MIC99 [9]: 100 µg/mL

COc1ccc2nc(Oc3ccc(Cl)cc3)c(C=O)cc2c1
MIC99 [1]: 1000 µg/mL (≈ 3190 µM)
MIC99 [2]: 200 µg/mL (≈ 637 µM)
MIC99 [3]: 200 µg/mL (≈ 637 µM)
MIC99 [4]: 200 µg/mL (≈ 637 µM)
MIC99 [5]: 200 µg/mL (≈ 637 µM)
MIC99 [6]: 250 µg/mL (≈ 797 µM)
inhibition at 250 µg/mL [7]: 54%
MIC99 [8]: 200 µg/mL (≈ 637 µM)
MIC99 [9]: 500 µg/mL (≈ 1590 µM)

NNC(=O)c1ccncc1 [ISONIAZID]
MIC [10]: 0.2 µg/mL (≈ 1.46 µM)

Cc1ccc(Oc2nc3ccc(C)cc3cc2C=O)cc1
MIC99 [1]: 1000 µg/mL (≈ 3610 µM)
MIC99 [2]: 250 µg/mL (≈ 901 µM)
MIC99 [3]: 200 µg/mL (≈ 721 µM)
MIC99 [4]: 50 µg/mL (≈ 180 µM)
MIC99 [5]: 200 µg/mL (≈ 721 µM)
MIC99 [6]: 200 µg/mL (≈ 721 µM)
inhibition at 250 µg/mL [7]: 84%
MIC99 [8]: 100 µg/mL (≈ 361 µM)
MIC99 [9]: 500 µg/mL (≈ 1800 µM)

Cc1ccc(Oc2nc3ccccc3cc2C=O)cc1
MIC99 [1]: 500 µg/mL (≈ 1900 µM)
MIC99 [2]: 500 µg/mL (≈ 1900 µM)
MIC99 [3]: 250 µg/mL (≈ 950 µM)
MIC99 [4]: 100 µg/mL (≈ 380 µM)
MIC99 [5]: 250 µg/mL (≈ 950 µM)
MIC99 [6]: 250 µg/mL (≈ 950 µM)
inhibition at 250 µg/mL [7]: 74%
MIC99 [8]: 100 µg/mL (≈ 380 µM)
MIC99 [9]: 500 µg/mL (≈ 1900 µM)

COC1=CC(=O)C[C@@H](C)[C@]12Oc1c(Cl)c(OC)cc(OC)c1C2=O [GRISEOFULVIN]
MIC99 [1]: 100 µg/mL (≈ 283 µM)
MIC99 [9]: 500 µg/mL (≈ 1420 µM)

COc1ccc2nc(Oc3ccc(C)cc3)c(C=O)cc2c1
MIC99 [1]: 1000 µg/mL (≈ 3410 µM)
MIC99 [2]: 250 µg/mL (≈ 852 µM)
MIC99 [3]: 500 µg/mL (≈ 1700 µM)
MIC99 [4]: 250 µg/mL (≈ 852 µM)
MIC99 [5]: 500 µg/mL (≈ 1700 µM)
MIC99 [6]: 500 µg/mL (≈ 1700 µM)
inhibition at 250 µg/mL [7]: 23%
MIC99 [8]: 250 µg/mL (≈ 852 µM)
MIC99 [9]: 250 µg/mL (≈ 852 µM)
